Assay outcomes as filed in PubChem.
TRPML3 ag: agonists of human TRPML3 channel | activation, % at 3 µM | 0.29% of 220,000 active | HEK293 TRPML3-YFP, Fluo-8 calcium fluorescence; 100% = the carbachol control signal | AID 1448 | Q8TDD5;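 active = activation above its plate's cutoff, the mean activation of the plate's test wells plus 3 SD, cut at about 12% in these data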;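 note: 0% = DMSO only wells and 100% = carbachol wells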
Target sequence (Q8TDD5 whole entry, looked up): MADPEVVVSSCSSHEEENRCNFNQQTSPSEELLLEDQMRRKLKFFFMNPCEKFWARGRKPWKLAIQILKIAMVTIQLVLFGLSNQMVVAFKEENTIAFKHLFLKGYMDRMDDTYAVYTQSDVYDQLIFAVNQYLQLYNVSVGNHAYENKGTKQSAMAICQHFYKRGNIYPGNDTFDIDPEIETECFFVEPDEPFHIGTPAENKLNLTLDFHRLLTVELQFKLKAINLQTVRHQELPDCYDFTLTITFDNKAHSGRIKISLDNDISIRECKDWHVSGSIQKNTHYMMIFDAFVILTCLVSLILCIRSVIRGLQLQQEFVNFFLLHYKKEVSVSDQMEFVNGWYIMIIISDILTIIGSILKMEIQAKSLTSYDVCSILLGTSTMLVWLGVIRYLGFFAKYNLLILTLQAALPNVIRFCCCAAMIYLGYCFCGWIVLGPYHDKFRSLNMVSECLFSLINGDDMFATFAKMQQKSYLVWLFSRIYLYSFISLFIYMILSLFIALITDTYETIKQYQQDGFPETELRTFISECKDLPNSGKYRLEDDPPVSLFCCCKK
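system = HEK293 cells stably carrying human TRPML3-YFP | doses = one concentration, 3 µM nominal, 0.3% DMSO | timing = dye loading 1 h 37 °C then 30 min ambient, 125 s read | detection = Fluo-8 calcium dye fluorescence, ex 470-495, em 515-575 nm | benchmarks = high control carbachol 87 µM, low control DMSO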
OXTR ag: human OXTR agonism. CHO-OTR cells, Fluo-8 calcium fluorescence; normalized: DMSO 0%, oxytocin 100%. 0.32% of 320,000 active. AID 2435. activation, % at 3 µM. P30559;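 active = activation above the mean of all tested compounds plus 3 SD, cutoff set per screening run, cut at about 20% in these data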;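 note: peak over basal fluorescence ratio from a 100 s FLIPR kinetic read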
V1R ag counter: activates human V1a receptor in oxytocin agonist counter-screen; P37288; CHO-V1R cells, Fluo-8 calcium fluorescence, agonist mode; 0% DMSO, 100% 3 nM vasopressin; activation, % at 3 µM; 0.25% of 320,000 active;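 active = activation above the mean activation of all tested compounds plus 3 SD, per screening run, cut at about 20% in these data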;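 note: signal is peak over basal fluorescence ratio across a 100 second FLIPR read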
OXTR potentiator: human OXTR potentiation; activation, % at 3 µM; CHO-OTR cells, Fluo-8 calcium fluorescence, potentiator mode; 0% = oxytocin EC15, 100% = EC100; P30559; 0.061% of 320,000 active;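 active = activation above that plate's cutoff, the mean activation of tested compounds plus 3 SD, cut at about 6.6% in these data, passing the limit was not always enough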;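 note: 100% uses oxytocin at 75 nM as the full agonist control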
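System: human OTR in CHO cells / Also added: sub-maximal oxytocin, roughly EC15 / Control set: EC15 oxytocin low, 75 nM oxytocin high / Schedule: 6 min compound pre-incubation at room temperature, 100 s kinetic read / Compound: single-point 3.0 µM / Replication: singlicate / Technique: Fluo-8 calcium dye fluorescence / Read-out basis: % activation of max/min ratio relative to oxytocin controls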
zfTRPN1 agonist: agonists of zebrafish TRPN1 channel; HEK293 zebrafish TRPN1-YFP, Fluo-8 calcium fluorescence; 100% = response to 87 µM carbachol; activation, % at 3 µM; AID 1424; 0.18% of 220,000 active;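 active = activation above its plate's cutoff, the mean activation of test wells on that plate plus 3 SD, cut at about 19% in these data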;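 note: 0% = DMSO alone and 100% = 87 µM carbachol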
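Assay system: Zebrafish TRPN1-YFP in HEK293 cells | Incubation: Dye loading 1 h at 37 °C, then 30 min room temperature | Measured by: Kinetic Fluo-8 fluorescence, ex 470-495, em 515-575 nm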
OXTR pot cf: confirmation of human oxytocin receptor potentiators; activation, % at 3 µM; shares compounds with OXTR potentiator; 180 tested, under 10 active; AID 434985; CHO-OTR cells, Fluo-8 calcium fluorescence, potentiation; scaled from low-dose to maximal oxytocin;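 active = mean percent activation over triplicates above a cutoff set from solvent-only control plates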;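 note: compounds tested in the presence of an EC15 dose of oxytocin; 0% = EC15 oxytocin with DMSO and 100% = EC100 oxytocin with DMSO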
Active calls of the source: *; nt = not tested or not shown. In the library only some 0.59% were active in any assay of this set; here they are far more common.

SMILES	TRPML3 ag	OXTR ag	V1R ag counter	OXTR potentiator	zfTRPN1 agonist	OXTR pot cf
COC(=O)c1ccc(NC(=S)NC(=O)c2cc(-c3ccccc3)nc3ccccc23)cc1	1	1	1	-8	0	nt
CCCN(CCC)CCNC(=O)CCC(=O)Nc1ccc2nc(N3CCN(C)CC3)cc(C)c2c1	1	0	1	12*	2	-1
O=C(O)c1ccc2c(c1)C(=O)N(Cc1ccc3c(c1)OCO3)C2=O	0	0	0	11*	1	-5
O=C(NCCc1ccccc1)NC1CCCCC1	0	0	-1	12*	2	-3
O=C(NCCCN1CCOCC1)C1CC(=O)N(CCc2ccccc2)C1 (stereo not drawn)	1	1	1	12*	-2	-10
CCOC(=O)C1C(=O)C=C(c2ccc(C)cc2)CC1c1ccccc1 (stereo not drawn)	1	-3	0	-29	-2	nt
COC1CCCCC1Nc1cccc(SC)c1 (stereo not drawn)	0	-1	-1	12*	-1	-3
COc1ccccc1OCCNC(=O)c1cc(=O)[nH]c2ccccc12	1	0	0	9.1*	2	-2
CC(=O)n1cc([C@H]2C=C(C(=O)NCc3ccccc3)O[C@@H](OCc3ccc(CO)cc3)C2)c2ccccc21	0	2	1	-14	1	nt
Cc1nc(NC(=O)COC(=O)c2ccc(CO)cc2)c(Cl)cc1Cl	nt	1	0	-9	nt	nt
COc1cc(/C=N/NC(=S)NCCN2CCOCC2)ccc1O	0	0	0	12*	-1	-11
COc1ccc2c(c1)C=Cc1ccccc1O2	nt	-2	-2	6	nt	nt
C[C@H](CO)N1C[C@H](C)[C@@H](CN(C)S(=O)(=O)c2cccs2)Oc2ccc(NC(=O)Nc3ccccc3)cc2C1=O	nt	3	3	15*	nt	-7
CN(CCOc1ccccc1)CC(=O)Nc1ccc(S(=O)(=O)N2CCCC2)cc1	1	1	2	-1	2	nt
Cn1nc(C(=O)NNC(=O)C(CCC(N)=O)NS(=O)(=O)c2ccc(Cl)cc2)c2ccccc2c1=O (stereo not drawn)	nt	0	1	1	nt	nt
C=CCNC(=O)NC(=O)COC(=O)CC(NC(N)=O)c1ccc(Cl)cc1 (stereo not drawn)	1	-1	0	-4	1	nt
COc1ccc(S(=O)(=O)Nc2ccc(N3CCOCC3)cc2)cc1	nt	2	3	-12	nt	nt
CCS(=O)(=O)c1ccc(-c2cccc(NC(=O)COc3ccc(Cl)cc3)c2)nn1	nt	4	5	-14	nt	nt
CCOc1ccc(-c2c(C(=O)N/N=C/c3ccco3)nnn2-c2nonc2N)cc1	nt	6	16	-6	nt	nt
CC(C)(C)NC(=O)c1cc(C(C)(C)C)c(O)c(C(C)(C)C)c1	-1	-3	1	10*	-2	-2
COCCNC(=O)C(c1ccc(C)cc1)N(C(=O)CCC(=O)Nc1ccccn1)c1ccc(C)cc1 (stereo not drawn)	nt	2	0	2	nt	nt
CCOC(=O)N1CCN(C(=O)C2CCN(C(=O)Nc3ccccc3)CC2)CC1	nt	2	2	11*	nt	3
COC(=O)c1cc(S(=O)(=O)N2CCCCC2C)c[nH]1 (stereo not drawn)	nt	0	1	11*	nt	-8
COc1ccccc1Nc1nc(-c2ccccc2)nc2ccccc12	1	-2	0	-7	1	nt
COc1cc(OC)cc(-c2c(-c3cccs3)c3cc(-c4ccc(C(N)=O)cc4)ccc3n2C)c1	nt	3	2	13*	nt	-5
C=CCN1C(=O)/C(=C/c2ccc(OCC(=O)O)cc2)S/C1=N/c1nccs1	0	-2	0	-2	-1	nt
CC1CCc2nn(CC(=O)NCc3ccco3)cc2C1 (stereo not drawn)	0	-1	1	13*	0	-3
CC(=O)N1CCN(S(=O)(=O)c2cccc(C(=O)OCN3C(=O)c4ccccc4C3=O)c2)CC1	nt	2	1	11*	nt	-6
Cn1nnnc1SCC(=O)c1ccc(Br)s1	0	1	-1	-3	1	nt
O=C1c2cccc3cccc(c23)C(=O)N1c1ccc(O)cc1	nt	0	-1	2	nt	nt
